According to ChEMBL document CHEMBL4390665, “New 4-phenylcoumarin derivatives as potent 3C protease inhibitors: Design, synthesis, anti-HAV effect and molecular modeling” (Eur J Med Chem, 2019):
≈ marks a conversion by molar mass, not a printed value.

Assays:
[1] = Therapeutic index, ratio of CC50 of rhesus monkey FRhK cells to IC50 of antiviral activity against Hepatitis A virus infected in rhesus monkey FRhK4 cells assessed as inhibition in viral adsorption using cells pre-incubated with compound for 24 hrs before viral infection for 1 hr by MTT assay; format: toxicity, cell-based; conditions: read-out: Ratio CC50/IC50
Method in brief: (§1)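 FRhK-4 monolayers in 24-well plates were exposed to non-toxic compound concentrations for 24 h at 37 °C in 5% CO2. Compound was then removed and HAV added for 1 h, after which the inoculum was replaced with medium for 72 h. MTT OD540 was read in triplicate alongside virus-infected and cell-only controls to give IC50. TI = CC50/IC50.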

Hepatovirus A [2] = test: Antiviral activity against Hepatitis A virus infected in rhesus monkey FRhK4 cells assessed as inhibition in viral adsorption using cells pre-incubated with compound for 24 hrs before viral infection for 1 hr by MTT assay; format: functional, organism-based; conditions: FRhK-4; method in brief: as §1
Hepatovirus A [3] = test: Antiviral activity against Hepatitis A virus infected in rhesus monkey FRhK4 cells assessed as inhibition in viral replication using cells pre-infected with virus before compound exposure for 72 hrs by MTT assay; format: functional, organism-based; conditions: FRhK-4, 72 h
Method in brief: (§2)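 FRhK-4 monolayers were infected with HAV for 1 h. Unbound virus was removed and replaced with medium containing non-toxic compound concentrations, then incubated 72 h at 37 °C in 5% CO2. MTT OD540 was read in triplicate alongside virus-infected and cell-only controls to give IC50. TI = CC50/IC50.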

Hepatovirus A [4] = test: Antiviral activity against Hepatitis A virus infected in rhesus monkey FRhK4 cells assessed as reduction in virus-induced cytopathic effect incubated for 72 hrs by MTT assay; format: functional, organism-based; conditions: FRhK-4, 72 h
Method in brief: (§3)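 Virucidal format: HAV (10^6 […] TCID50/0.1 ml) was mixed with an equal volume of non-toxic compound concentrations for 1 h at 37 °C. The mixture was added to FRhK-4 monolayers for 1 h, then replaced with medium for 72 h. MTT OD540 was read in triplicate with virus and cell controls to give IC50. TI = CC50/IC50.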

[5] = Therapeutic index, ratio of CC50 of rhesus monkey FRhK cells to IC50 for antiviral activity against Hepatitis A virus infected in rhesus monkey FRhK4 cells assessed as inhibition in viral replication using cells pre-infected with virus before compound exposure for 72 hrs by MTT assay; format: toxicity, cell-based; conditions: read-out: Ratio CC50/IC50; method in brief: as §2
[6] = Therapeutic index, ratio of CC50 of rhesus monkey FRhK cells to IC50 of antiviral activity against Hepatitis A virus infected in rhesus monkey FRhK4 cells; format: toxicity, cell-based; conditions: read-out: Ratio CC50/IC50; method in brief: as §3
[7] = Cytotoxicity against rhesus monkey FRhK4 cells assessed as reduction in cell viability incubated for 48 hrs by MTT assay; format: cell-based, Macaca mulatta
Method in brief: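 FRhK-4 cells (DMEM, 10% FBS) were seeded at 5 X 10^3 cells/well and grown 24 h. They were exposed to compound at 7.8–1000 µg/mL for 48 h at 37 °C in 5% CO2. MTT (5 mg/mL) was added for 4 h, then DMSO for 30 min, and OD540 read. CC50 was derived from the mean of three ODs versus untreated cells.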

[8] = Binding affinity to Hepatitis A virus Protease 3C; set-up: species or system Hepatovirus A
[9] = Inhibition of HAV 3C expressed in Escherichia coli BL21(DE3) pLysS using Dabcyl-GLRTQSND (edans) G as substrate preincubated for 3 mins before enzyme addition by fluorescence method based Cheng and Prusoff equation analysis; set-up: species or system Hepatovirus A
[10] = Inhibition of HAV 3C expressed in Escherichia coli BL21(DE3) pLysS using Dabcyl-GLRTQSND (edans) G as substrate preincubated for 3 mins before enzyme addition by fluorescence method; set-up: species or system Hepatovirus A
[11] = Inhibition of HRV 3C using chromogenic peptide substrate pre-incubated for 15 mins before substrate addition and measured after 1 to 2 hrs by colorimetric method
Method in brief: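 HRV 3C protease was assayed with a commercial screening kit, with reagents equilibrated to room temperature. Enzyme was incubated with compound for 15 min at room temperature, with enzyme and solvent controls. Substrate was then added and absorbance at 405 nm read in kinetic mode for 1–2 h at 37 °C.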

IC50 [10] [µM] | IC50 [11] [µM] | Compound | selectivity ratio at 1 h [1] | IC50 (Hepatovirus A [2]) [µg/mL] | IC50 (Hepatovirus A [3]) [µg/mL] | IC50 (Hepatovirus A [4]) [µg/mL] | selectivity ratio at 72 h [5] | selectivity ratio [6] | CC50 at 48 h [7] [µg/mL] | pKd [8] | Ki [9] [µM]
– | – | O=c1cc(-c2ccccc2)c2ccc(O)cc2o1 | 0.3 | 1130 (≈ 4760 µM) | 42.5 (≈ 178 µM) | 4.8 (≈ 20.1 µM) | 8 | 70.8 | 340 (≈ 1430 µM) | – | –
– | – | NNC(=O)COc1ccc2c(-c3ccccc3)cc(=O)oc2c1 | 7 | 112 (≈ 361 µM) | 1120 (≈ 3610 µM) | 3920 (≈ 12600 µM) | 0.7 | 0.2 | 785 (≈ 2530 µM) | – | –
– | – | CCn1c(COc2ccc3c(-c4ccccc4)cc(=O)oc3c2)n[nH]c1=S | 12 | 49.7 (≈ 131 µM) | 82.7 (≈ 218 µM) | 12.9 (≈ 34 µM) | 7 | 46 | 597 (≈ 1570 µM) | – | –
– | – | CCn1c(COc2ccc3c(-c4ccccc4)cc(=O)oc3c2)nnc1SCCN1CCOCC1 | 0.8 | 1180 (≈ 2390 µM) | 13.4 (≈ 27.2 µM) | 47 (≈ 95.4 µM) | 70 | 20 | 942 (≈ 1910 µM) | – | –
– | – | C/C(=N\NC(=O)COc1ccc2c(-c3ccccc3)cc(=O)oc2c1)c1ccccc1 | 2 | 219 (≈ 531 µM) | 730 (≈ 1770 µM) | 110 (≈ 265 µM) | 0.6 | 4 | 438 (≈ 1060 µM) | – | –
– | – | Cc1cc(C)n(C(=O)COc2ccc3c(-c4ccccc4)cc(=O)oc3c2)n1 | 9 | 83.6 (≈ 223 µM) | 44.3 (≈ 118 µM) | 37.6 (≈ 100 µM) | 17 | 20 | 753 (≈ 2010 µM) | – | –
– | – | CNc1nnc(COc2ccc3c(-c4ccccc4)cc(=O)oc3c2)s1 | 0.8 | 544 (≈ 1490 µM) | 145 (≈ 397 µM) | 2180 (≈ 5950 µM) | 3 | 0.2 | 435 (≈ 1190 µM) | – | –
7.19 | 6.3 | C/C(=N\NC(=O)COc1ccc2c(-c3ccccc3)cc(=O)oc2c1)c1ccc(Br)cc1 | 88 | 8.5 (≈ 17.3 µM) | 62.6 (≈ 127 µM) | 1880 (≈ 3830 µM) | 12 | 0.4 | 752 (≈ 1530 µM) | 5.53 | 0.217
– | – | Cn1c(COc2ccc3c(-c4ccccc4)cc(=O)oc3c2)n[nH]c1=S | 0.5 | 1300 (≈ 3550 µM) | 13.5 (≈ 36.9 µM) | 11.3 (≈ 30.9 µM) | 48 | 57 | 648 (≈ 1770 µM) | – | –
– | – | CCOC(=O)COc1ccc2c(-c3ccccc3)cc(=O)oc2c1 | 5 | 180 (≈ 555 µM) | 25.7 (≈ 79.2 µM) | 1290 (≈ 3960 µM) | 35 | 0.7 | 900 (≈ 2770 µM) | – | –
– | – | CNC(=S)NNC(=O)COc1ccc2c(-c3ccccc3)cc(=O)oc2c1 | 80 | 11.9 (≈ 31 µM) | 63.4 (≈ 165 µM) | 238 (≈ 620 µM) | 15 | 4 | 951 (≈ 2480 µM) | – | –
– | – | O=C(COc1ccc2c(-c3ccccc3)cc(=O)oc2c1)N/N=C1/C(=O)Nc2ccccc21 | 2 | 242 (≈ 550 µM) | 121 (≈ 275 µM) | 80.5 (≈ 183 µM) | 4 | 6 | 483 (≈ 1100 µM) | – | –
– | – | CN(C)CCSc1nnc(COc2ccc3c(-c4ccccc4)cc(=O)oc3c2)o1 | 8 | 112 (≈ 264 µM) | 35.8 (≈ 84.5 µM) | 44.8 (≈ 106 µM) | 25 | 20 | 897 (≈ 2120 µM) | – | –
– | – | O=C(COc1ccc2c(-c3ccccc3)cc(=O)oc2c1)N/N=C1/C(=O)Nc2ccc(Br)cc21 | 44 | 21.6 (≈ 41.7 µM) | 18.3 (≈ 35.3 µM) | 13 (≈ 25.1 µM) | 52 | 73 | 951 (≈ 1830 µM) | – | –
– | – | O=c1cc(-c2ccccc2)c2ccc(OCc3n[nH]c(=S)o3)cc2o1 | 2 | 184 (≈ 521 µM) | 7.34 (≈ 20.8 µM) | 4.7 (≈ 13.3 µM) | 50 | 78 | 367 (≈ 1040 µM) | – | –
– | – | Nn1c(S)nnc1COc1ccc2c(-c3ccccc3)cc(=O)oc2c1 | 0.2 | 3240 (≈ 8840 µM) | 72 (≈ 197 µM) | 216 (≈ 590 µM) | 9 | 3 | 648 (≈ 1770 µM) | – | –
– | – | O=C(COc1ccc2c(-c3ccccc3)cc(=O)oc2c1)NN1C(=O)c2ccccc2C1=O | 72 | 13 (≈ 29.5 µM) | 1360 (≈ 3080 µM) | 106 (≈ 240 µM) | 0.7 | 9 | 951 (≈ 2160 µM) | – | –
17.8 | 16.1 | CCNC(=S)NNC(=O)COc1ccc2c(-c3ccccc3)cc(=O)oc2c1 | 8 | 32.2 (≈ 81.1 µM) | 86 (≈ 216 µM) | 3.1 (≈ 7.8 µM) | 3 | 83 | 258 (≈ 649 µM) | 6.78 | 1.9
– | – | CCN(CC)CCSc1nnc(COc2ccc3c(-c4ccccc4)cc(=O)oc3c2)o1 | 77 | 3.18 (≈ 7.04 µM) | 7.65 (≈ 16.9 µM) | 81.6 (≈ 181 µM) | 32 | 3 | 245 (≈ 543 µM) | – | –
– | – | CCNc1nnc(COc2ccc3c(-c4ccccc4)cc(=O)oc3c2)s1 | 7 | 18.4 (≈ 48.5 µM) | 25.8 (≈ 68 µM) | 64.5 (≈ 170 µM) | 5 | 2 | 129 (≈ 340 µM) | – | –
– | – | O=C(COc1ccc2c(-c3ccccc3)cc(=O)oc2c1)N/N=C1/C(=O)Nc2ccc(Cl)cc21 | 0.5 | 1100 (≈ 2320 µM) | 5490 (≈ 11600 µM) | 784 (≈ 1660 µM) | 0.1 | 0.7 | 549 (≈ 1160 µM) | – | –
– | – | O=c1cc(-c2ccccc2)c2ccc(OCc3nnc(SCCN4CCOCC4)o3)cc2o1 | 25 | 9.9 (≈ 21.3 µM) | 622 (≈ 1340 µM) | 9.9 (≈ 21.3 µM) | 0.4 | 25 | 249 (≈ 535 µM) | – | –
5.94 | 4.13 | C/C(=N\NC(=O)COc1ccc2c(-c3ccccc3)cc(=O)oc2c1)c1ccc(Cl)cc1 | 22 | 44.4 (≈ 99.4 µM) | 10.7 (≈ 23.9 µM) | 30.5 (≈ 68.2 µM) | 91 | 32 | 978 (≈ 2190 µM) | 5.51 | 0.104
– | – | Nc1nc2c(ncn2COCCO)c(=O)[nH]1 [ACYCLOVIR] | 85 | 33.5 (≈ 149 µM) | 30.6 (≈ 136 µM) | 35.6 (≈ 158 µM) | 93 | 80 | > 1000 | – | –
